Data on 2 compounds can be found in ChEMBL document CHEMBL1795311, “Synthesis, antiproliferative activity, and mechanism of action of a series of 2-{[(2E)-3-phenylprop-2-enoyl]amino}benzamides” (Eur J Med Chem, 2011).

Activity calls are given as the source filed them. The rule behind the calls is not given here.

By GI50 is commonly meant the concentration giving 50% growth inhibition. A low value points to more potent growth inhibition. A word on the AC50: it is the midpoint of the concentration-response curve, whichever way the signal moves.

The subject of one data set is OVCAR-3. Kind of data set: Growth inhibition of human OVCAR3 cells after 48 hrs by SRB assay. The format is functional. To be noted: OVCAR-3, 48 h. The procedure, abridged: (§1)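 NCI DTP panel cells grown in RPMI 1640 with 5% FBS and 2 mM L-glutamine, preincubated 24 h, then given five concentrations (10-fold or ½-log dilutions from DMSO stock) for 48 h at 37 °C. Cells fixed with TCA, stained with SRB, absorbance read at 515 nm, with time-zero plates as reference.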
(The SRB assay estimates cell density from bound dye.)

The subject of data set [1] is K562. Kind of data set: Induction of apoptosis in human K562 cells assessed as induction in morphological alterations at 2 uM after 24 hrs ny phase contrast invertoscope. The format is functional, cell-based. The procedure, abridged: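 Living K562 cells in culture medium, exposed 24 h to 2, 5 or 10 μM or left untreated, then viewed by phase contrast invertoscope at 40× magnification for morphologic alterations.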

Data set [2] is filed under the species Bos taurus. Kind of data set: Inhibition of purified bovine brain tubulin polymerization by turbidimetry. The procedure, abridged: (§2)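 Purified bovine brain tubulin. Reaction mixtures preincubated at 30 °C without GTP, chilled on ice, then given 0.4 mM GTP at 0 °C. Temperature jumped to 30 °C and held 20 min while turbidity was followed spectrophotometrically. Maximal rate and extent of assembly compared with a control run in the same experiment. Concentrations tested up to 40 μM.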

In another data set the test system is IGROV-1. Kind of data set: Growth inhibition of human IGROV1 cells after 48 hrs by SRB assay. The data set is classed as functional. Conditions: IGROV-1, 48 h. The method, boiled down:
as §1

Data set [3] deals with K562. Kind of data set: Cell cycle distribution in human K562 cells assessed as increase in accumulation at G2/M phase at 1 to 4 uM after 24 hrs by flow cytometry. The data set is classed as functional, cell-based. The procedure, abridged:
(§3)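 K562 exposed 24 h to 1, 2 or 4 μM. Washed cells resuspended in hypotonic propidium iodide (50 μg/ml in 0.1% sodium citrate plus 0.03% NP-40), incubated 30 min. DNA-content histograms acquired by flow cytometry give the G0–G1, S and G2-M fractions.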
A general note: In flow cytometry, cells or beads pass a laser one at a time.

Data set [4] is filed under the species Bos taurus. Description: Inhibition of purified bovine brain tubulin microtubule assembly up to 40 uM. The method, boiled down: as §2
For the next data set, the system named is HOP-62. Description: Growth inhibition of human HOP62 cells after 48 hrs by SRB assay. The data set is classed as functional. To be noted: HOP-62, 48 h. The procedure, abridged:
as §1

Another data set deals with NCI-H23. Kind of data set: Growth inhibition of human NCI-H23 cells after 48 hrs by SRB assay. Conditions: NCI-H23, 48 h. The format is functional. The method, boiled down:
as §1

In another data set the test system is A498. Kind of data set: Growth inhibition of human A498 cells after 48 hrs by SRB assay. The data set is classed as functional. Conditions: A498, 48 h. The procedure, abridged:
as §1

In the next data set the test system is SNB-75. Description: Growth inhibition of human SNB75 cells after 48 hrs by SRB assay. To be noted: SNB-75, 48 h. The data set is classed as functional. The procedure, abridged: (§4)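 Run by the NCI Developmental Therapeutics Program: cells in RPMI 1640 with 5% FBS and 2 mM L-glutamine, plated at 5000–40,000 cells/well and grown 24 h before dosing. Drug (DMSO stock) given at five concentrations for 48 h at 37 °C, 5% CO2. Adherent cells fixed with cold TCA, stained with 0.4% SRB and read at 515 nm. GI50, TGI and LC50 taken from the time-zero, control and treated absorbances.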

Another data set concerns SF-268. Description: Growth inhibition of human SF268 cells after 48 hrs by SRB assay. The data set is classed as functional. To be noted: SF-268, 48 h. The procedure, abridged:
as §1

The test system of the next data set is Mus musculus. Kind of data set: Toxicity in non-tumorated mouse at 400 mg/kg. The data set is classed as organism-based. The arrangement: dose 400 mg/kg. To be noted: in vivo. The method, boiled down:
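Run by the NCI in vivo toxicity assay in non-tumored mice, at a dose of 400 mg/kg.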

Data set [5] deals with PtK2. Kind of data set: Binding affinity to actin in Potorous tridactylus PtK2 cells at 10 uM. The data set is classed as cell-based. The procedure, abridged:
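PtK2 (Potorous tridactylus kidney) cells treated 24 h at 37 °C, then fixed and stained by direct immunofluorescence with Cy3-anti-β-tubulin and FITC-anti-β-actin monoclonals. Microtubule and microfilament networks were examined by epifluorescence microscopy.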

Data set [6] relates to K562. Description: Cell cycle distribution in human K562 cells assessed as blocked at M phase at 1 uM after 24 hrs by ethidium bromide/acridine orange staining (reference value: 1%). The format is functional. The method, boiled down:
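K562 exposed to 1 μM for 24 h, then stained with ethidium bromide and acridine orange. The percentage of cells arrested in mitosis was scored morphologically; untreated cells served as control.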

The test system of data set [7] is PtK2. Kind of data set: Inhibition of tubulin polymerization in Potorous tridactylus PtK2 cells assessed as microtubule disruption at 10 uM after 24 hrs by immunofluorescence microscopy. The format is cell-based. The method, boiled down:
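PtK2 (Potorous tridactylis kidney) cells treated 24 h at 37 °C at 10 μM. Then fixed and stained directly with Cy3-anti-β-tubulin and FITC-anti-β-actin monoclonal antibodies and imaged by epifluorescence microscopy. Combretastatin A-4 (1 μM) and latrunculin A (1 μM) used as references.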

In another data set the test system is SK-OV-3. Kind of data set: Growth inhibition of human SKOV3 cells after 48 hrs by SRB assay. To be noted: SK-OV-3, 48 h. The format is functional. The procedure, abridged:
as §4

The subject of data set [8] is K562. Description: Cell cycle distribution in human K562 cells assessed as decrease in accumulation at G0/G1 phase at 1 to 4 uM after 24 hrs by flow cytometry. The format is functional, cell-based. The method, boiled down: as §3
The subject of another data set is T47D. Description: Growth inhibition of human T47D cells after 48 hrs by SRB assay. The data set is classed as functional. The method, boiled down:
as §4

Data set [9] has as its system K562. Kind of data set: Induction of apoptosis in human K562 cells assessed as accumulation of hypodiploid nuclei after 48 hrs by FITC- conjugated annexin-V/propidium iodide based flow cytometry. The format is functional, cell-based. Conditions: K562, 48 h. The method, boiled down: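 K562 cells treated with various concentrations for 48 h. Apoptosis scored as the percentage of hypodiploid nuclei in the sub-G0–G1 peak after hypotonic propidium iodide staining (50 μg/ml in 0.1% sodium citrate, 0.03% NP-40, 30 min), measured by flow cytometry. Annexin-V-FITC/PI staining, 15 min at 20 °C, also read by flow cytometry. Mean ±SE shown.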

Another data set deals with OVCAR-8. Description: Growth inhibition of human OVCAR8 cells after 48 hrs by SRB assay. The data set is classed as functional. To be noted: OVCAR-8, 48 h. The procedure, abridged:
as §1

The next data set concerns ACHN. Description: Growth inhibition of human ACHN cells after 48 hrs by SRB assay. The format is functional. The procedure, abridged: as §1
The next data set deals with NCI/ADR-RES. Kind of data set: Growth inhibition of human NCI/ADR-RES cells after 48 hrs by SRB assay. The format is functional. The procedure, abridged: as §1
The subject of a further data set is MDA-MB-468. Description: Growth inhibition of human MDA-MB-468 cells after 48 hrs by SRB assay. The format is functional. Conditions: MDA-MB-468, 48 h. The procedure, abridged: as §1
The subject of another data set is MDA-MB-435. Description: Growth inhibition of human MDA-MB-435 cells after 48 hrs by SRB assay. Conditions: MDA-MB-435, 48 h. The format is functional. The procedure, abridged: as §1

`NC(=O)c1cc(I)ccc1NC(=O)/C=C/c1ccccc1`: the GI50 in the data set with OVCAR-3 amounted to 353 nM; in the data set with IGROV-1, 917 nM; in the data set with HOP-62, 800 nM; with NCI-H23, 840 nM; in the data set with A498 it was 2700 nM; with SNB-75, 245 nM. Further, the GI50 came to 2310 nM with SF-268; 744 nM in the data set on SK-OV-3; 857 nM in the data set on T47D; 1060 nM with OVCAR-8; 3700 nM in the data set with ACHN. The outcome in the data set with K562 [1], in the data set listed under Bos taurus [2], in the data set on K562 [3], in the data set on PtK2 [5], in the data set with PtK2 [7] and in the data set with K562 [8] was Active. Moreover, the result in the data set filed under Bos taurus [4] was inactive. Besides, the results for the Activity entry in the data set with Mus musculus and with K562 [6] were “Non-toxic” and 35%, respectively. For the same compound, in the data set with K562 [9], the AC50 came to 3700 nM.
With `NC(=O)c1cc(Cl)ccc1NC(=O)/C=C/c1ccccc1`, the GI50 in the data set on OVCAR-3 came to 1300 nM; with IGROV-1, 3290 nM; in the data set with NCI/ADR-RES it was 2240 nM; in the data set with MDA-MB-468 it was 1170 nM; in the data set on HOP-62, 3150 nM; in the data set on NCI-H23 it was 3370 nM. The GI50 with MDA-MB-435 was determined as 492 nM; with A498 it was 3610 nM; in the data set with SNB-75 it was 1840 nM; in the data set with SF-268, 2900 nM; in the data set on SK-OV-3, 2300 nM; in the data set with T47D it was 3360 nM. Further, the GI50 in the data set on OVCAR-8 worked out at 3890 nM; with ACHN, 4750 nM.
